Source: PubChem (several laboratories)
UCH37 DUB inh – inhibitors of human UCH37 deubiquitinase, primary screen, biochemical, Ub-AMC cleavage, fluorescence | Ubiquitin carboxyl-terminal hydrolase isozyme L5 (Homo sapiens), Q9Y5K5 | purified proteasome/UCH37 | inhibition, % (no concentration beside the values) | hit rate 0.33% among 330,000;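 active means mean inhibition over replicate wells above about 20%, limit read from the data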;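 further: 0% = compound-free wells with enzyme and 100% = wells lacking proteasome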
Target sequence (Q9Y5K5 whole entry, looked up): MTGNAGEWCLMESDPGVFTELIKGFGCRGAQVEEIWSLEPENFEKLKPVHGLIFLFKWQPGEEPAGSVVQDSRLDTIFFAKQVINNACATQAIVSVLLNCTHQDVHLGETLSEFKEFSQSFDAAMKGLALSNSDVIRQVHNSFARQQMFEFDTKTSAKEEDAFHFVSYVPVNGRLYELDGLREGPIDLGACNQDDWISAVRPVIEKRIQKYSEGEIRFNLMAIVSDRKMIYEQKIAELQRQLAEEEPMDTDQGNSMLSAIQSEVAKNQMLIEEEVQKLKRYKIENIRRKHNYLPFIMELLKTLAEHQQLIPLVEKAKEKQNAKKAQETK
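Assay system: Proteasome-bound UCH37. Buffer or medium: pH 7.4 Tris-HCl (50 mM) with ovalbumin, ATP-MgCl2, DTT. Incubation: 30 min preincubation with enzyme, 25 min cleavage at room temperature. Measured by: fluorescence, ex 355 nm, em 460 nm. Read-out basis: percent inhibition. Control set: wells without proteasome as full block, compound-free enzyme plus substrate as uninhibited.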
PolyA inhibitor – polyadenylation inhibitors in yeast reporter cells, primary screen, luminescence, S. cerevisiae; S. cerevisiae SKY197-pL101 polyadenylation reporter, beta-gal luminescence; efflux-impaired pdr1/pdr3 knockout yeast; score 100 = 6 SD above DMSO; hit rate 0.02% among 300,000; activity score, % at 12 µM; AID 1875, 2009;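 active means lowest replicate activity score at least 50, where 100 means six control SD above control mean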;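 further: yeast exposed to compound for 9 h at 30 °C; higher score means more reporter readthrough which indicates perturbed polyadenylation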
AHR activator – AHR activators, primary screen, cell-based, luminescence, luciferase reporter, human; Aryl hydrocarbon receptor (Homo sapiens), P35869; AID 2796, 2010; AHR-responsive luciferase reporter cells; hit rate 2.5% among 320,000; activation, % at 5 µM; in the data active means activation above about 47%;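 further: 0% = vehicle wells and 100% = reference agonist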
APOBEC3A inh – APOBEC3A ssDNA deaminase inhibitors, primary screen, selectivity assay for APOBEC3G inhibitor project, biochemical, FAM/TAMRA oligo cleavage fluorescence | inhibition, % at 20 µM | recombinant A3A, FAM/TAMRA ssDNA deamination fluorescence | DNA dC->dU-editing enzyme APOBEC-3A (Homo sapiens), P31941 | hit rate 0.41% among 330,000;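 active means at least 40% inhibition at 20 µM here, with at most 30% in a related deaminase screen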;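 further: plate controls were A3A with DMSO for no effect and wells lacking A3A enzyme for full effect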
Target sequence (P31941 whole entry, looked up): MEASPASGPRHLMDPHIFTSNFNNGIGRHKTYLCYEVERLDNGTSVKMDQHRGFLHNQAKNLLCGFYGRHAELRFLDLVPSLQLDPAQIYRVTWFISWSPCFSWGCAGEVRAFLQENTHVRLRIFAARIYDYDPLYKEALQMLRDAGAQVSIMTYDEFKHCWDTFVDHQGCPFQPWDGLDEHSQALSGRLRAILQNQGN
A3G deaminase – APOBEC3G DNA deaminase inhibitors, primary screen, biochemical, fluorescence, single-stranded DNA substrate, uHTS. recombinant A3G, ssDNA deamination FAM/TAMRA fluorescence. inhibition, % at 20 µM. hit rate 0.28% among 330,000;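 active means inhibition of at least 40% at 20 µM, with no more than 30% in the related APOBEC3A deaminase screen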;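 further: plate controls were DMSO wells with A3G for no effect and wells lacking A3G enzyme for full effect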
Arr AP2 block – inhibitors of beta-arrestin/AP2 binding, primary screen, biochemical, GPCR trafficking, flow cytometry. beta-arrestin 1 C-terminal peptide binding to AP2 beta2-adaptin appendage (human). FITC-arrestin peptide / GST-AP2 beads; AP2 beta2 appendage carries R879A mutation. inhibition, % at 10 µM. hit rate 0.31% among 340,000. AID 504490, 2011;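 active means inhibition above a set limit, near 3 SD of compounds lacking own fluorescence, cut at about 54% in these data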;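 further: plate controls were DMSO wells for no effect and 5 µM unlabelled arrestin peptide for full effect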
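Assay system: GST-AP2 R879A bound to glutathione beads, E. coli-expressed; Medium: PBS with 0.05% Tween 20 and 0.1% BSA; Also added: fluorescein-tagged arrestin peptide at 50 nM final; Timing: 12 min plus 1 h, RT; Measured by: flow cytometry, FL1 (488/535 nm); Evaluation: percent drop in bead-associated FITC signal.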
APOBEC3A confirm – APOBEC3A deaminase inhibitors, retest, confirmation, selectivity assay for APOBEC3G inhibitor project, biochemical, single concentration, fluorescence readout; hit rate 63% among 1,400; recombinant A3A, ssDNA deaminase UDG fluorescence assay; AID 493151, 2011; inhibition, % at 20 µM; shares compounds with APOBEC3A inh;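 active means inhibition reaching a set limit, 80% of the first screen's cutoff, at 20 µM in any replicate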;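 further: plate controls were DMSO wells with A3A for no effect and wells lacking A3A enzyme for full effect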
UDG ctr A3A – E. coli UDG inhibitors, confirmation, counter-screen for APOBEC3A inhibitor project, biochemical, single concentration, fluorescence, FAM/TAMRA oligo; shares compounds with APOBEC3A inh; UDG counterscreen, FAM/TAMRA uracil oligo fluorescence; inhibition, % at 20 µM; 1,000 tested, under 10 active; AID 504714, 2011; call rule not given here
Starred values were filed as active, the others as inactive; i = inactive; . = not tested or not shown. Shown are actives, neighbours in structure and some others; about 3.4% of the full set was active somewhere.

SMILES | UCH37 DUB inh | PolyA inhibitor | AHR activator | APOBEC3A inh | A3G deaminase | Arr AP2 block | APOBEC3A confirm | others
CCC(=O)Nc1ccc(-c2nnc(SCC(=O)Nc3nccs3)n2C)cc1 | 2.3 | 6.2 | 3.1 | 52.7* | 28.7 | -15.4 | 13.5
CN(c1ccc(C(=O)Nc2cccnc2)cc1)S(=O)(=O)c1ccccc1 | 4.5 | 13.0 | 30.4 | 52.4* | 1.5 | -8.8 | 28.0
COc1ccc(N(CC(=O)Nc2ccc(C(C)C)cc2)S(=O)(=O)c2c(C)noc2C)cc1 | 3.1 | 10.8 | 5.8 | 0.6 | -3.6 | 4.8 | .
C[N+]1(CCCCCCC(=O)/C=N/O)CCCCCC1 | . | 21.2 | 0.5 | 42.5* | 27.5 | -10.9 | 61.3* | UDG ctr A3A=0.0
CC(=NNC(=O)CN1CCN(Cc2ccccc2Cl)CC1)c1cccnc1 | 4.1 | . | . | . | . | . | .
O=c1cc(-c2ccccc2)nc(/C=C/c2ccccc2)[nH]1 | 0.2 | -14.2 | 36.0 | 0.2 | -6.9 | -2.9 | .
CN(C)C=Nc1nc2nccc(-c3cccs3)n2n1 | i | . | . | . | . | . | .
CCN(CC)CCCN=C1N[C@@H](c2cccc(F)c2)C(C(=O)OC)=C(C)N1Cc1ccccc1 | 1.5 | . | -2.0 | 46.4* | 15.3 | -9.8 | 81.8* | UDG ctr A3A=-0.2
COc1ccc2nc(Nc3nc4cc5c(cc4s3)OCO5)sc2c1 | -74.3 | -17.8 | 13.4 | 46.1* | 1.5 | 32.3 | 38.6* | UDG ctr A3A=1.2
O=C(Nc1ccc(NC(=O)C2CC2)cn1)c1ccccc1Cl | 3.6 | 14.6 | 3.0 | 43.1* | -1.7 | 4.0 | -5.8 | UDG ctr A3A=-0.7
COc1ccc(NC(=O)C(=O)N2N=C3CCCCC3C2(O)C(F)(F)F)cc1 (stereo unspecified) | -0.1 | 13.6 | 27.9 | 55.4* | 10.0 | -10.8 | 54.4* | UDG ctr A3A=-1.0
CCN1C(=NCCOC)N[C@@H](c2cccc(F)c2)C(C(=O)OC)=C1C | 2.5 | -4.7 | 0.1 | 58.9* | 16.0 | -6.5 | 70.7* | UDG ctr A3A=-3.2
O=C(NN=Cc1ccccn1)c1ccc(NC(=O)c2cccc([N+](=O)[O-])c2)cc1 | 5.5 | . | . | . | . | . | .
Cc1cc(Cl)ccc1OCC(=O)N[C@@H](Cc1ccccc1)c1nc2ccccc2[nH]1 | 3.2 | 42.8 | 32.7 | 42.1* | 14.8 | 5.3 | 24.2
CC(C)(C=NNC(=O)CSCc1ccccc1Cl)CCC#N | 1.8 | . | . | . | . | . | .
CC(CCc1ccc2c(c1)OCO2)=N/N=C1/NC(=O)CC(C(=O)Nc2ccc(Cl)cc2)S1 (stereo unspecified) | 6.2 | . | . | . | . | . | .
COCCN=C1N[C@@H](c2ccc(Br)cc2)C(C(=O)OC)=C(C)N1Cc1ccccc1 | -0.2 | -4.6 | -1.9 | 53.8* | 14.3 | 15.2 | 39.6* | UDG ctr A3A=-1.5
N#Cc1c(C(F)(F)F)cc(-c2ccco2)nc1SCc1ccncc1 | -86.2 | -8.7 | 23.6 | -2.3 | -3.5 | 4.7 | .
CCC(C)N(C(=O)COc1ccc(Cl)c2cccnc12)C1CCS(=O)(=O)C1 (stereo unspecified) | . | -3.8 | 6.3 | 61.6* | 29.2 | 0.2 | 25.4
COc1cccc(CN2CC(C(=O)NCCCc3ccncc3)CCC2=O)c1 (stereo unspecified) | 4.4 | -11.2 | . | 0.9 | -2.6 | -9.1 | .
COc1ccc(-c2sc3ccccc3c2C#Cc2cncn2C)cc1 | -19.4 | . | 40.3 | -4.5 | -7.9 | 2.0 | .
COc1ccc(C=NN=C2SCC(=O)N2c2c(C)n(C)n(-c3ccccc3)c2=O)cc1OC | 5.3 | . | . | . | . | . | .
CN1CCN(c2ccc(Cl)cc2NC(=O)CC2OC(=O)c3ccccc32)CC1 (stereo unspecified) | 6.5 | -5.8 | 0.3 | 95.5* | 28.7 | -18.2 | 69.1* | UDG ctr A3A=-2.2
